Results from PMC3530405 (Journal of immunology (Baltimore, Md. : 1950), 2012).
“Also recorded” adds a separate entry of the source.

What was measured:
Type in all cases: biochemical
[1] = biological target: T1, ERAP2^N (Homo sapiens, UniProt Q6P179, K392N); experiment: Trimming of […] by ERAP2 alleles; conditions: ERAP2^N vs ERAP2^K; MS (LTQ Orbitrap), <30% completion
[2] = biological target: T2, ERAP2^K (Homo sapiens, UniProt Q6P179); experiment: Peptide trimming by ERAP2^K; conditions: for trimming rate relative to ERAP1: ERAP2^K compared to ERAP1
Outline: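 20 μM peptide was incubated with 100 to 4,000ng (7.3 to 293.6nM) ERAP1 or recombinant ERAP2 at 37°C for 15 min to 1 hour in 50mM HEPES pH 7.0, 100mM NaCl. Reactions were stopped with 0.1% TFA, centrifuged, and run on C18 RP-HPLC (5–50% acetonitrile, A220). Initial rates were taken under <30% completion, and enzymes were compared in parallel. Products were identified by peptide controls and MS; epitope destruction was measured from accumulated smaller peptides.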

[3] = biological target: T1, ERAP2^N; experiment: Peptide trimming by ERAP2^N; conditions: 20 μM precursor; for trimming rates, comparison of alleles: ERAP2^N vs ERAP2^K, 37°C, pH 7.0
[4] = biological target: T1, ERAP2^N; experiment: R-AMC hydrolysis / Michaelis-Menten analysis by ERAP2^N
[5] = biological target: T2, ERAP2^K; experiment: R-AMC hydrolysis / Michaelis-Menten analysis by ERAP2^K
[6] = biological target: T1, ERAP2^N; experiment: Inhibition of R-AMC hydrolysis by ERAP2^N; conditions: ERAP2^N vs ERAP2^K, Ki values only in Figure 7B
Outline: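 His-tagged recombinant human ERAP2 (N392 or K392 form), baculovirus-expressed in Hi5 insect cells, Ni-NTA purified and thawed once before use. R-AMC hydrolysis was tracked against rising inhibitor concentrations by fluorescence (ex 380 nm, em 460 nm) over 5 min, with the slope taken as the rate.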

[7] = precursor carrying N-terminal leucine
[8] = ERAP2^K, Michaelis-Menten analysis

T1 sequence (Q6P179 whole entry K392N): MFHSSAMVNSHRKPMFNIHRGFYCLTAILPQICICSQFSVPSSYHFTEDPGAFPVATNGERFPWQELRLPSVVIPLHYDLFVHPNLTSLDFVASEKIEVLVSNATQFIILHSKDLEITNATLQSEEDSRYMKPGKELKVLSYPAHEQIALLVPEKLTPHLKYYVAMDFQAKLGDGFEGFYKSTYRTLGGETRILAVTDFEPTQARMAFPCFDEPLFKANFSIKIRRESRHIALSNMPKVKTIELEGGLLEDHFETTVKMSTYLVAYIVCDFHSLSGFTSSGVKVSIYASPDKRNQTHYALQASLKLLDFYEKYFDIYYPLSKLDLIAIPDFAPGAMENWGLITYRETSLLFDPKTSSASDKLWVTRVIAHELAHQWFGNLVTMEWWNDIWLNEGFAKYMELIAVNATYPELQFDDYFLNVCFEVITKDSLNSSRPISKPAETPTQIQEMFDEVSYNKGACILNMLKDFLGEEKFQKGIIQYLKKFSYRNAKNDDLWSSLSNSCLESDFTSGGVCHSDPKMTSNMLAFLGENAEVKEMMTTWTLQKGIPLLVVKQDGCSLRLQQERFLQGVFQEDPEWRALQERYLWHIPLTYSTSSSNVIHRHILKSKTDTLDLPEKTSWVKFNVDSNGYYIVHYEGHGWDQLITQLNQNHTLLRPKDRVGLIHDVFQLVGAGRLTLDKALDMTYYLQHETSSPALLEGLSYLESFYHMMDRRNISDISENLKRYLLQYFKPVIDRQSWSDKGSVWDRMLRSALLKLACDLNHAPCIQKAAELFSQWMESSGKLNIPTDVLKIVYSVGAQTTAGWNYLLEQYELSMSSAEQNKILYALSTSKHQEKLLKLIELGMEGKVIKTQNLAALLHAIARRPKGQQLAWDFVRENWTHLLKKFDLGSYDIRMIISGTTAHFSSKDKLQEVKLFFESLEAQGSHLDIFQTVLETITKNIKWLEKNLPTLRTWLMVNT
T2 sequence (Q6P179 whole entry): as the sequence (Q6P179 whole entry K392N) above, with N392K counted along it

ASRHHAFSFR
epitope generation rate, fold faster [1]: about 2 fold

SRHHAFSFR
all three enzymes: epitope generation vs destruction ([2]; ERAP1, ERAP2^N and ERAP2^K, precursor carrying N-terminal leucine): generated the epitope faster than they destroyed it
trimming rate relative to ERAP1 [2, 7]: negligible compared to that of ERAP1

LSRYWAIRTR
epitope generation from precursor ([2]; ERAP2^K, RP-HPLC, 20 μM peptide, 37°C, pH 7.0): essentially failing to produce detectable amounts of mature epitope; also recorded: absence of a visible epitope peak produced by ERAP2^K
trimming rates, comparison of alleles [3]: drastically different

RSRYWAIRTR
trimming rates, comparison of alleles [3]: almost identical rates by both ERAP2 alleles; also recorded: essentially identical for both alleles

Cc1cc(=O)oc2cc(NC(=O)[C@@H](N)CCCN=C(N)N)ccc12 [R-AMC, L-Arginyl-7-amido-4-methyl coumarin]
Km ([4]; Michaelis-Menten analysis): 30 ± 9 µM
kcat ([4]; Michaelis-Menten analysis): 104±9 ×10^−3 sec^−1
rate of hydrolysis ([4]; fluorescence ex 380 nm, em 460 nm, 5 min): 78±1 mmol product/mol enzyme sec^−1
lowering of kcat constant ([5]; ERAP2^K vs ERAP2^N): about 18 fold
Km [5, 8]: 17 ± 5 µM
kcat [5, 8]: 5.8±0.4 ×10^−3 sec^−1
rate of hydrolysis ([5]; ERAP2^K, fluorescence ex 380 nm, em 460 nm, 5 min): 4.8±3 mmol/mol sec^−1
change of substrate affinity between polymorphic states ([5]; ERAP2^N vs ERAP2^K): less than 2 fold

WLRRYLENGK
trimming rate difference between alleles ([3]; ERAP2^N versus ERAP2^K): 165 fold

Amastatin
inhibition of the two ERAP2 alleles [6]: nearly identical

LSRHHAFSFR
trimming rate relative to ERAP1 [2, 7]: much less efficient
